Results as given in ChEMBL document CHEMBL4513216, “Probing the Open Global Health Chemical Diversity Library for Multistage-Active Starting Points for Next-Generation Antimalarials” (ACS Infect Dis, 2020).

Assay: Toxicity liver stage against HepG2, at 10uM
Assay type: cell-based
Design: test concentration 10 uM, cell line HepG2-A16-CD81EGFP
Settings: human, HepG2-A16-CD81EGFP cells; read-out: INHIBITION
Summary of the method: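 Uninfected HepG2-A16-CD81EGFP cells, 3 × 10^3 per well, 1536-well, plated on prespotted compound at 10 μM final, parasite-free screening media added to match infected plates; puromycin 10 μM positive, DMSO 0.5% negative; run in parallel with 48 h PbLuc assay at 37 °C, 5% CO2; viability by CellTiter-Glo luminescence, normalized to controls.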

With Cc1c(C)n2c(SCC(=O)N3CCOCC3)nnc2[nH]c1=O the cytotoxicity at 10 µM was 3.26%.

O=C(O)C1CCCN(c2nc3c(-c4ccccc4)csc3c(=O)[nH]2)C1 (stereo unspecified) showed a cytotoxicity at 10 µM of -10.1%.

In the case of C1CCN(c2nc(N3CCOCC3)nc3[nH]nnc23)CC1, the cytotoxicity at 10 µM is reported as 8.95%.

For O=C(Cn1ccc2ccccc21)N1CCC(Oc2ncccc2Br)CC1, the cytotoxicity at 10 µM was 4.51%.

Molecule COc1ncc(NC(=O)c2ccco2)c(OC)n1 has a cytotoxicity at 10 µM of -3.74%.

O=C(Nc1ccc2c(c1)OCO2)Nc1cnn(C2CCOCC2)c1 showed a cytotoxicity at 10 µM of -8.54%.

In the case of COCc1cnc2n1CCN(S(=O)(=O)N(C)C)C2C (stereo unspecified), the cytotoxicity at 10 µM is reported as 16.8%.

For CC(C)n1ccc(-c2cc(C(=O)NC3CC3)c3ccccn23)n1, the cytotoxicity at 10 µM was -5.4%.

Work on CC(C)CN1C(=O)CO[C@@H]2CN(C(=O)[C@H]3CCCO3)C[C@H]21 yielded a cytotoxicity at 10 µM of -5.12%.

For CCCc1noc(C2CCN(C(=O)CCn3nc(C)cc3C)CC2)n1, the cytotoxicity at 10 µM was 7.47%.

CCOc1cc(C(=O)N2CCOCC2)cc2occc12 showed a cytotoxicity at 10 µM of -4.92%.

In the case of Cc1ccc(CN2C(=O)CCC2C(=O)Nc2cnn(C)c2)o1 (stereo unspecified), the cytotoxicity at 10 µM is reported as -3.72%.

In the case of Oc1ccc(C2Nc3ccccc3C3=NCCCN32)cc1 (stereo unspecified), the cytotoxicity at 10 µM is reported as -39.1%.

Work on O=C(N[C@@H]1CCC[C@@H](N2CCOCC2)[C@@H]1O)c1ncccn1 yielded a cytotoxicity at 10 µM of -25.9%.

In the case of CCN(Cc1ccncc1)CC1(O)CCN(C(=O)c2cnn(C)c2)C1 (stereo unspecified), the cytotoxicity at 10 µM is reported as -26.9%.

Molecule Cc1noc(C)c1-c1cccc(CC2CCN(C(=O)CN)C2)n1 (stereo unspecified) has a cytotoxicity at 10 µM of -3.36%.

Molecule Cc1cccc(Nc2nccnc2C2CCCN(CC(=O)N(C)C)C2)n1 (stereo unspecified) has a cytotoxicity at 10 µM of -3.03%.

Work on Cc1n[nH]c(C)c1-c1nccnc1CC1CCN(C(C)C)CC1 yielded a cytotoxicity at 10 µM of -5.36%.

In the case of Cn1ccc(C(=O)N2CCCC(c3cc(O)n(C)n3)C2)n1 (stereo unspecified), the cytotoxicity at 10 µM is reported as -13.7%.

Molecule CC1CCCCN1c1nc2c(c(=O)[nH]1)CCN(Cc1ccccn1)C2 (stereo unspecified) has a cytotoxicity at 10 µM of -10.7%.

In the case of COc1cnc(C2(O)CCN(C(=O)c3scnc3C)CC2)c(OC)n1, the cytotoxicity at 10 µM is reported as -6.41%.

Cc1nccn1-c1cccc(C2CCCN(C3CCCC3)C2)n1 (stereo unspecified) gave a cytotoxicity at 10 µM of -12.7%.

Molecule Cc1cncc(C2CCCN(C(=O)c3cn(C)nc3C)C2)n1 (stereo unspecified) has a cytotoxicity at 10 µM of -7.91%.

CC(=O)N1CCCC(c2cccc(-n3ccnc3)n2)C1 (stereo unspecified) gave a cytotoxicity at 10 µM of -9.08%.

Work on COc1ccc(CN2C[C@@H](O)[C@](O)(CNC(=O)c3ccccn3)C2)cc1 yielded a cytotoxicity at 10 µM of 8.46%.

Molecule CCC(=O)N1CCC(Cc2ccccc2-c2ccccc2)(C(N)=O)C1 (stereo unspecified) has a cytotoxicity at 10 µM of -0.105%.

CC(=O)N1CCC(Cc2cnc(-c3c(C)n[nH]c3C)cn2)C1 (stereo unspecified) showed a cytotoxicity at 10 µM of -1.88%.

With O=C1NCc2ccccc2CC12CCN(Cc1ccccc1Cl)CC2 the cytotoxicity at 10 µM was 5.86%.

Work on CC(C)CN(C(=O)COc1ccc(C(N)=O)cc1)C1CCN(C)CC1 yielded a cytotoxicity at 10 µM of -3.24%.

CN(C)c1ncc(NC(=O)c2cccc(Nc3cnn(C)c3)c2)cn1 showed a cytotoxicity at 10 µM of -2.93%.

In the case of COCC(C)NC(=O)c1sccc1-n1cnnn1 (stereo unspecified), the cytotoxicity at 10 µM is reported as -0.132%.

CC(C)c1nc(C(=O)N(C)c2ccc(Br)cn2)cs1 showed a cytotoxicity at 10 µM of 7.84%.

COc1cccc(-c2nc(CNCCc3cccnc3)cs2)c1 showed a cytotoxicity at 10 µM of -1.77%.

Molecule CC(=O)NCCCNCc1ccc(Cl)c2cccnc12 has a cytotoxicity at 10 µM of -3.17%.

COc1cccnc1NC(=O)COc1c(C)cccc1C gave a cytotoxicity at 10 µM of 0.819%.

For COc1cccc(NC(=O)NC(C)(C)c2noc(C)n2)c1, the cytotoxicity at 10 µM was 7.35%.

CCC1CN(Cc2nnc(C3CC3)o2)CCN1CCOC (stereo unspecified) gave a cytotoxicity at 10 µM of 3.13%.

Work on CC(C)c1ncc2c(n1)CN(Cc1nc3c(F)cccc3[nH]1)CC2 yielded a cytotoxicity at 10 µM of 1.09%.

Cn1c(SCC(O)COCc2ccccc2Cl)nnc1C1CC1 (stereo unspecified) showed a cytotoxicity at 10 µM of -2.24%.

N#Cc1nccnc1NC1CCN(c2ccccc2OC(F)F)C1 (stereo unspecified) showed a cytotoxicity at 10 µM of 12.8%.

In the case of CCN(C(=O)c1ccc2nncn2c1)C(C)Cc1ccc(OC)cc1 (stereo unspecified), the cytotoxicity at 10 µM is reported as -5.53%.

Cn1cc(CCCNS(=O)(=O)N2CCCC2c2ccco2)cn1 (stereo unspecified) gave a cytotoxicity at 10 µM of 9.38%.

For Cc1cc(S(C)(=O)=O)c(C)c(S(=O)(=O)N2CCCCCC2)c1, the cytotoxicity at 10 µM was 14.1%.

In the case of CCN(CC)c1ccc(NC(=O)NCC2(C(N)=O)CCOCC2)cn1, the cytotoxicity at 10 µM is reported as 7.15%.

In the case of CC(=O)c1ccc(OCC(=O)NS(=O)(=O)c2ccc(Cl)s2)cc1, the cytotoxicity at 10 µM is reported as 1.77%.

Work on COc1ccc(CCn2cnnc2[S+](C)[O-])cc1 (stereo unspecified) yielded a cytotoxicity at 10 µM of 3.4%.

Molecule CC(=O)N(C)c1nc(Cn2nnnc2C2CCCC2)cs1 has a cytotoxicity at 10 µM of 2.11%.

With CC(C)N(CCCNC(=O)C1CCCN(C(N)=O)C1)S(C)(=O)=O (stereo unspecified) the cytotoxicity at 10 µM was -8.51%.

CC(C)OCCN1CCN(c2ccc(Cl)cn2)CC1 showed a cytotoxicity at 10 µM of -1.67%.

With COc1ccccc1CNCc1nn(-c2ccccc2)c2c1CCC2 the cytotoxicity at 10 µM was 34.4%.

Molecule O=C(Cn1ncc2ccccc21)Nc1ccnn1CC1CCOC1 (stereo unspecified) has a cytotoxicity at 10 µM of 3.03%.

COc1ccc2c(c1)CC(NCCCn1cc(C)cn1)CC2 (stereo unspecified) gave a cytotoxicity at 10 µM of 18%.

In the case of N#Cc1ccccc1CN(CCO)Cc1ccsc1, the cytotoxicity at 10 µM is reported as 18.4%.

CC1(C)Cc2ccc(C(=O)NC3CCS(=O)(=O)C3)c(O)c2O1 (stereo unspecified) showed a cytotoxicity at 10 µM of 0.329%.

Work on O=C(CCC1CCCO1)NCCCC(=O)Nc1ccc(Cl)cc1 (stereo unspecified) yielded a cytotoxicity at 10 µM of -0.649%.

CN(Cc1ccc(F)cc1)C(=O)NCC1(N2CCOCC2)CCSC1 (stereo unspecified) showed a cytotoxicity at 10 µM of -21.9%.
